High-throughput results from PubChem BioAssay.
Only some compounds are listed: those with a hit (about 4.6% of all), similar ones and a draw of the others.
Wee1 stabilizer: Wee1 degradation inhibitors, primary screen, cell-based, HeLa, Wee1K328M-luciferase, luminescence. Wee1-like protein kinase (Homo sapiens), P30291. HeLa Luc-Wee1K328M stability; 100% = proteasome inhibitor MG132 effect. reporter increase, % at 5 µM. actives 1.2% (n = 220,000). AID 1321, 2008;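 active = activation above the mean of all tested compounds plus 3 SD, set per screening run, cut at about 8.8% in these data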;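 note: cells exposed to compound for 20 h before luminescence read; 0% = DMSO alone and 100% = MG132 at 30 µM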
p97 inhibitor: inhibitors of human p97 ATPase, primary screen, biochemical; Transitional endoplasmic reticulum ATPase (Homo sapiens), P55072; AID 1481, 2009; actives 0.42% (n = 220,000); inhibition, % at 8 µM; recombinant p97 ATPase, Kinase-Glo ATP luminescence, 3 h; in the data active = inhibition above about 15%;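 note: 0% = DMSO vehicle and 100% = wells lacking enzyme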
STAT1 activator: STAT1 signaling activators, primary screen, cell-based, HTS, luciferase reporter | NIH 3T3 STAT1-luciferase reporter, IFN-gamma, luminescence; 100% = IFN-gamma alone, no compound | activation (% of control), % at 5.5 µM | actives 2.6% (n = 200,000);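 active = activation above the screen-wide mean activation plus 3 SD, cut at about 130% in these data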;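 note: raw ratio to IFN-gamma control signal so 100% means no change and 0% no light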
NF-kB expr up: activators of NF-kB expression in neurons, primary screen, cell-based, HTS. human neuronal cells, NF-kB reporter expression; stronger effect = higher value. fold change at 12.5 µM. actives 1.6% (n = 190,000); in the data active = fold change above about 3.3
Mdm2 ligase inh: MDM2-luciferase reporter signal enhancers, primary screen, MDM2 E3 ligase inhibitor project, cell-based, luminescence, 1536-well. E3 ubiquitin-protein ligase Mdm2 (Homo sapiens), Q00987. cell-based MDM2 ubiquitination luciferase reporter, 2 h; 0 = plate control, 100 = twice control, blank-subtracted. signal enhancement, % at 5 µM. actives 0.11% (n = 210,000). AID 1230, 2008;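 active = signal enhancement of 30% or more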;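 note: luminescence tracks abundance of the self-degrading MDM2-luciferase fusion protein; higher signal means inhibition of MDM2 E3 ligase activity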
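Test system: mammalian cells stably expressing self-ubiquitinating, self-degrading MDM2 E3–luciferase fusion; Amount: 2000 cells in each well; Medium: DMEM; Schedule: 4 h settle plus 2 h compound, 37 °C; Technique: SteadyLite luciferase luminescence after 15 min room-temperature reagent incubation; Benchmarks: plate control and blank wells.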
APP 5'UTR act: activators of APP 5'UTR luciferase reporter, primary screen, SH-SY5Y cells | SH-SY5Y APP 5'UTR luciferase reporter, luminescence; zero percent = DMSO vehicle wells | activation, % at 2 µM | AID 1276, 2008 | actives 1% (n = 190,000);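 active = activation above a set limit, based on mean plus 3 SD of controls, cut at about 140% in these data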
* = called active by the depositor; / = no result shown.

SMILES | Wee1 stabilizer | p97 inhibitor | STAT1 activator | NF-kB expr up | Mdm2 ligase inh | APP 5'UTR act
Cc1ccccc1OCCNC(=O)c1ccc2ccccc2n1 | 9.6* | -10.0 | 140.9* | 1.4 | 4.3 | 146.3*
CC(C)OC(=O)CSc1nnnn1-c1ccc2c(c1)OCCO2 | -0.1 | 3.3 | 128.7* | 2.15 | -19.8 | 20.4
CCC(=O)NC(NC(=S)Nc1cccc2cccnc12)C(Cl)(Cl)Cl (stereo not drawn) | 9.8* | 5.7 | 105.1 | 1.47 | -17.4 | 9.5
C=CCSc1ncc(-c2ccccc2)cn1 | -3.8 | 2.0 | 136.2* | 2.18 | -8.9 | 19.1
O=C(Nc1cccnc1Oc1ccc(Cl)cc1)c1cccc2ccccc12 | -1.1 | 4.7 | / | / | -15.8 | /
O=C(C1COc2ccccc2O1)N1CCc2ccccc21 (stereo not drawn) | 0.2 | 2.7 | 130.9* | 1.88 | -9.2 | 50.4
Cn1ccs/c1=N\C(=O)Nc1ccccc1 | -1.1 | -1.9 | 141.4* | 2.6 | -16.7 | 66.2
COc1ccc(-c2nnc(SCc3ccccc3F)o2)cc1OC | -0.7 | -3.0 | 114.1 | 2.04 | -16.4 | 90.6
O=c1cc(-c2ccc(Cl)cc2)oc(=O)[nH]1 | -0.8 | -2.9 | / | / | -9.7 | /
Clc1ccc(Nc2ncn[nH]2)c(Cl)c1 | 0.9 | 3.4 | 108.9 | 1.11 | -4.7 | 14.4
Cc1ccc2c(c1)C(N1CCCC1=O)CC(c1ccco1)N2 (stereo not drawn) | 1.5 | -1.4 | 93.4 | 3.72* | -6.0 | 126.9
O=C(COC(=O)c1ccc[nH]c1=O)c1ccc(Cl)s1 | -2.7 | 0.9 | 104.0 | 1.02 | 7.5 | 7.7
Cc1c(C(=O)OC2CCC(C)CC2)[nH]c2c1C(=O)CCC2 (stereo not drawn) | 3.0 | -2.2 | 145.8* | 4.86* | -24.4 | 148.1*
CCN1CCCC1Cn1cnc2c([nH]c3ccc(OC)cc32)c1=O (stereo not drawn) | -0.2 | 7.8 | / | / | -5.7 | /
Cc1nc2ccc(NC(=O)c3ccccc3)cc2s1 | 3.6 | 8.0 | 130.9* | 2.61 | -1.4 | 82.2
O=C(Cc1nc2ccccc2[nH]1)c1cccc([N+](=O)[O-])c1 | -1.4 | 11.6 | / | / | -4.9 | /
CC(C)c1ccc(/C=N/NC(=O)c2c(Cl)cnn2C)cc1 | 1.0 | -2.3 | 137.7* | 5.25* | -40.5 | 117.4
O=C(NCc1cccs1)c1cc(-c2ccncc2)nc2ccc(Br)cc12 | 0.6 | 1.4 | 98.1 | 0.73 | -16.5 | -4.8
COC(=O)c1[nH]c2ccccc2c1NC(=O)c1c(F)cccc1F | 3.1 | 1.0 | / | / | -12.0 | /
COc1cccc(Nc2ncc(C(=O)O)c3ccccc23)c1 | -1.2 | -2.3 | 99.2 | 1.08 | -5.5 | -13.3
N#C/C(=C(/O)C(Cl)c1ccccc1)c1nc2ccccc2s1 (stereo not drawn) | 0.9 | 5.5 | 110.1 | 1.23 | / | 15.6
Clc1ccc2oc(-c3ccccc3)cc(=NCCCN3CCOCC3)c2c1 | 1.8 | -1.9 | 146.6* | 1.81 | -52.5 | 70.1
c1ccc2[nH]c3cc4ncnc4cc3nc2c1 | 1.0 | 2.7 | 114.9 | 1.06 | -18.7 | 0.1
O=C(COC(=O)CCC(=O)c1cccs1)NC(=O)c1ccc(OC(F)F)cc1 | 0.9 | 5.4 | 103.4 | 1.11 | -9.1 | -2.7
CCn1c(CNC(=O)Cc2ccc(OC)cc2)nnc1SCC(=O)Nc1nccs1 | 10.7* | -2.2 | 101.3 | 1.08 | -6.1 | 11.5
CN(C)/C=C/C(=O)c1ccc(Oc2ccccc2)cc1 | 1.0 | -0.6 | 135.3* | 2.23 | -76.7 | 76.2
Cc1ccc(C(=O)Nc2cnc3ccccc3c2)cc1 | -3.7 | -1.5 | 16.5 | 0.71 | -15.5 | -30.7
CC(=O)NS(=O)(=O)c1ccc(NC(=O)c2ccc3c(c2)C(=O)N(CCC(C)C)C3=O)cc1 | 3.0 | 0.9 | 98.3 | 1.08 | -1.9 | -0.5
O=C(COC(=O)C1=COCCO1)NC1CCCCCCC1 | 2.0 | 3.5 | 103.5 | 1.31 | 1.1 | -4.5
